# Reference: ChEMBL document CHEMBL1926614, “Substituted thiazoles V. synthesis and antitumor activity of novel thiazolo[2,3-b]quinazoline and pyrido[4,3-d]thiazolo[3,2-a]pyrimidine analogues” (2012)
# Activity calls are given as the source filed them. The calls are words filed in the database; no cut-off is given here.
# How the values were obtained:
# Type in all cases: functional
# MCF7 = test: Growth inhibition of human MCF7 cells at 10 uM after 48 hrs by coulter counting; conditions: MCF7, 48 h, read-out: GI
# Method in brief: (§1)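 Single-dose primary screen across the full NCI 60-cell-line panel. Stocks were made in DMSO and diluted in PBS to a final DMSO below 1%. Cultures at 6 × 10⁴ cells/ml were run in duplicate wells alongside PBS/DMSO vehicle controls at 37 °C in humidified 5% CO₂. Data were expressed as percent growth of treated cells.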
# UACC-62 = test: Growth inhibition of human UACC62 cells at 10 uM after 48 hrs by coulter counting; conditions: UACC-62, 48 h, read-out: GI
# Method in brief: (§2)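 Single-dose screen in the NCI 60 human tumor cell line panel (nine subpanels). Compounds dissolved in DMSO and diluted in phosphate buffered saline, keeping final DMSO below 1%. Added in duplicate wells to cells at 6 × 10⁴ cells/ml. Controls held PBS and DMSO at matching dilutions. Incubated at 37 °C, humidified, 5% CO₂. Reported as percent growth of treated cells.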
# BT-549 = test: Growth inhibition of human BT549 cells at 10 uM after 48 hrs by coulter counting; conditions: BT-549, 48 h, read-out: GI; method in brief: as §1
# EKVX = test: Growth inhibition of human EKVX cells at 10 uM after 48 hrs by coulter counting; conditions: read-out: GI; method in brief: as §1
# MDA-MB-435 = test: Growth inhibition of human MDA-MB-435 cells at 10 uM after 48 hrs by coulter counting; method in brief: as §1
# A498 = test: Growth inhibition of human A498 cells at 10 uM after 48 hrs by coulter counting; conditions: A498, 48 h, read-out: GI; method in brief: as §1
# T47D = test: Growth inhibition of human T47D cells at 10 uM after 48 hrs by coulter counting; conditions: read-out: GI; method in brief: as §2
# A549 = test: Growth inhibition of human A549 cells at 10 uM after 48 hrs by coulter counting; conditions: A549, 48 h, read-out: GI; method in brief: as §1
# [1] = Growth inhibition of human NCI-322M cells at 10 uM after 48 hrs by coulter counting; conditions: read-out: GI; method in brief: as §1
# SNB-19 = test: Growth inhibition of human SNB19 cells at 10 uM after 48 hrs by coulter counting; conditions: SNB-19, 48 h, read-out: GI; method in brief: as §1
# HCT-116 = test: Growth inhibition of human HCT116 cells at 10 uM after 48 hrs by coulter counting; method in brief: as §1
# HOP-62 = test: Growth inhibition of human HOP62 cells at 10 uM after 48 hrs by coulter counting; method in brief: as §1
# MOLT-4 = test: Growth inhibition of human MOLT4 cells at 10 uM after 48 hrs by coulter counting; conditions: MOLT-4, 48 h, read-out: GI; method in brief: as §1
# SNB-75 = test: Growth inhibition of human SNB75 cells at 10 uM after 48 hrs by coulter counting; conditions: SNB-75, 48 h, read-out: GI; method in brief: as §1
# [2] = Cytotoxicity against human prostate cancer cells after 48 hrs by coulter counting; conditions: Cancer cell lines
# Method in brief: (§3)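 NCI 60-cell-line panel covering nine tumour subpanels, tested over a 5-log dose range. Compounds were dissolved in DMSO and diluted in phosphate-buffered saline to a final DMSO below 1%. Wells held 6 × 10⁴ cells/ml and were run in duplicate. Controls contained PBS and DMSO at matching dilutions. Incubation was at 37 °C in humidified 5% CO₂. GI₅₀, TGI and LC₅₀ were reported.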
# [3] = Cytotoxicity against human breast cancer cells after 48 hrs by coulter counting; conditions: Cancer cell lines; method in brief: as §3
# KM12 = test: Growth inhibition of human KM12 cells at 10 uM after 48 hrs by coulter counting; method in brief: as §1
# TK-10 = test: Growth inhibition of human TK10 cells at 10 uM after 48 hrs by coulter counting; conditions: TK-10, 48 h, read-out: GI; method in brief: as §2
# ACHN = test: Growth inhibition of human ACHN cells at 10 uM after 48 hrs by coulter counting; conditions: read-out: GI; method in brief: as §1
# HCT-15 = test: Growth inhibition of human HCT15 cells at 10 uM after 48 hrs by coulter counting; method in brief: as §1
# SN12C = test: Growth inhibition of human SN12C cells at 10 uM after 48 hrs by coulter counting; conditions: read-out: GI; method in brief: as §1
# OVCAR-3 = test: Growth inhibition of human OVCAR3 cells at 10 uM after 48 hrs by coulter counting; method in brief: as §1
# SF-268 = test: Growth inhibition of human SF268 cells at 10 uM after 48 hrs by coulter counting; conditions: SF-268, 48 h, read-out: GI; method in brief: as §1
# SK-MEL-5 = test: Growth inhibition of human SK-MEL-5 cells at 10 uM after 48 hrs by coulter counting; conditions: SK-MEL-5, 48 h, read-out: GI; method in brief: as §1
# NCI-H460 = test: Growth inhibition of human NCI-H460 cells at 10 uM after 48 hrs by coulter counting; method in brief: as §1
# NCI-H522 = test: Growth inhibition of human NCI-H522 cells at 10 uM after 48 hrs by coulter counting; conditions: NCI-H522, 48 h, read-out: GI; method in brief: as §1
# SK-MEL-28 = test: Growth inhibition of human SK-MEL-28 cells at 10 uM after 48 hrs by coulter counting; conditions: SK-MEL-28, 48 h, read-out: GI; method in brief: as §1
# NSCLC = test: Cytotoxicity against human NSCLC cells after 48 hrs by coulter counting; method in brief: as §3
# SF-295 = test: Growth inhibition of human SF295 cells at 10 uM after 48 hrs by coulter counting; conditions: SF-295, 48 h, read-out: GI; method in brief: as §1
# UACC-257 = test: Growth inhibition of human UACC257 cells at 10 uM after 48 hrs by coulter counting; conditions: UACC-257, 48 h, read-out: GI; method in brief: as §2
# DU-145 = test: Growth inhibition of human DU145 cells at 10 uM after 48 hrs by coulter counting; method in brief: as §1
# HT-29 = test: Growth inhibition of human HT-29 cells at 10 uM after 48 hrs by coulter counting; method in brief: as §1
# [4] = Cytotoxicity against human ovarian cancer cells after 48 hrs by coulter counting; conditions: Cancer cell lines; method in brief: as §3
# RPMI-8226 = test: Growth inhibition of human RPMI8226 cells at 10 uM after 48 hrs by coulter counting; method in brief: as §1
# OVCAR-8 = test: Growth inhibition of human OVCAR8 cells at 10 uM after 48 hrs by coulter counting; method in brief: as §1
# SR = test: Growth inhibition of human SR cells at 10 uM after 48 hrs by coulter counting; method in brief: as §2
# [5] = Cytotoxicity against human renal cancer cells after 48 hrs by coulter counting; conditions: Cancer cell lines; method in brief: as §3
# 786-0 = test: Growth inhibition of human 786-0 cells at 10 uM after 48 hrs by coulter counting; conditions: 786-0, 48 h, read-out: GI; method in brief: as §1
# U-251 = test: Growth inhibition of human U251 cells at 10 uM after 48 hrs by coulter counting; method in brief: as §2
# [6] = read-out: LC50 (the source's name)
smiles,measurement,setting,value
CCN1CC2=C(N=C3SC=CN3C2c2ccc(OC)cc2)/C(=C/c2ccc(OC)cc2)C1 (centres undefined),inhibition of growth at 10 µM,MCF7,74.3%
same,inhibition of growth at 10 µM,UACC-62,49.3%
same,inhibition of growth at 10 µM,BT-549,55.2%
same,inhibition of growth at 10 µM,EKVX,51.9%
same,growth inhibition (GI),MDA-MB-435,Active
same,inhibition of growth at 10 µM,A498,11.1%
same,inhibition of growth at 10 µM,T47D,24.4%
same,inhibition of growth at 10 µM,A549,66.3%
same,inhibition of growth at 10 µM,[1],29%
same,inhibition of growth at 10 µM,SNB-19,68.3%
same,growth inhibition (GI),HCT-116,Active
same,growth inhibition (GI),HOP-62,Active
same,inhibition of growth at 10 µM,MOLT-4,90.4%
same,inhibition of growth at 10 µM,SNB-75,22.3%
same,GI50,[2],2.8 µM
same,LC50 (concentration killing 50% of cells),[2],68.1 µM
same,TGI,[2],43.9 µM
same,GI50,[3],2.5 µM
same,TGI,[3],8 µM
same,CC50,[3]; [6],73.4 µM
same,growth inhibition (GI),KM12,Active
same,inhibition of growth at 10 µM,TK-10,70%
same,inhibition of growth at 10 µM,ACHN,83%
same,growth inhibition (GI),HCT-15,Active
same,inhibition of growth at 10 µM,SN12C,96.9%
same,growth inhibition (GI),OVCAR-3,Active
same,inhibition of growth at 10 µM,SF-268,85.5%
same,inhibition of growth at 10 µM,SK-MEL-5,74.4%
same,growth inhibition (GI),NCI-H460,Active
same,inhibition of growth at 10 µM,NCI-H522,52.3%
same,inhibition of growth at 10 µM,SK-MEL-28,10.9%
same,GI50,NSCLC,2.5 µM
same,TGI,NSCLC,18.3 µM
same,CC50,NSCLC; [6],64.9 µM
same,inhibition of growth at 10 µM,SF-295,71.8%
same,inhibition of growth at 10 µM,UACC-257,44.8%
same,growth inhibition (GI),DU-145,Active
same,growth inhibition (GI),HT-29,Active
same,GI50,[4],2.8 µM
same,TGI,[4],22.5 µM
same,CC50,[4]; [6],74.7 µM
same,growth inhibition (GI),RPMI-8226,Active
same,growth inhibition (GI),OVCAR-8,Active
same,growth inhibition (GI),SR,Active
same,GI50,[5],2.3 µM
same,LC50 (concentration giving 50% net cell kill),[5],24.9 µM
same,TGI,[5],6 µM
same,inhibition of growth at 10 µM,786-0,53.2%
same,growth inhibition (GI),U-251,Active
